Screening data as filed in PubChem.
EBI2 antag – EBI2 receptor antagonists, beta-arrestin recruitment, primary screen, cell-based, luminescence, 7a,25-OHC stimulation, uHTS; G-protein coupled receptor 183 (Homo sapiens), P32249; 7a,25-OHC stimulated; inhibition, % at 5 µM; hit rate 0.81% among 360,000; AID 651636, 2012; in the data active = inhibition above about 38%;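 also: enzyme fragment complementation signal reports receptor beta-arrestin coupling in cells; 0% = agonist plus DMSO wells and 100% = wells without agonist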
Target sequence (P32249 whole entry, looked up, the tested form may be a part): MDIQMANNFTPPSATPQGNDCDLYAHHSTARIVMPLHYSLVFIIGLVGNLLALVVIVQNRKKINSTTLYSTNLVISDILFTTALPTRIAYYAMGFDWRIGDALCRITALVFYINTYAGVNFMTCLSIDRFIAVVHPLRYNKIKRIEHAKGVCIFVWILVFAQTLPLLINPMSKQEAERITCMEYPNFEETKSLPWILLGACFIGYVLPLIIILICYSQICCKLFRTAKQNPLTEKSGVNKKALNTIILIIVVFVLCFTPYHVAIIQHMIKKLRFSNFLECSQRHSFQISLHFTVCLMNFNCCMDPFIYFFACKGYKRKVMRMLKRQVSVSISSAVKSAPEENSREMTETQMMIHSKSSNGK
Granule exo inh – LAMP-1 surface exposure blockers, TALL-104 cells – cell-based, flow cytometry, MLPCN library, primary screen; AID 651702, 2012; hit rate 0.66% among 360,000; inhibition, % at 10 µM; TALL-104 LAMP-1 surface exposure; cells stimulated with thapsigargin and PMA;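 active = inhibition above about 55%, limit read from the data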
Myeloid diff MLP – induction of myeloid progenitor differentiation, primary screen, cell-based, flow cytometry, MLPCN library | hit rate 1% among 360,000 | ER-HoxA9 myeloid progenitors, lysozyme-GFP differentiation | calls only at 10 µM;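 active = normalized GFP-positive differentiation at or above the plate's own cutoff, the solvent-only control mean plus 3 SD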;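 also: cells exposed to compound for four days before flow analysis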
MC4R ag barr – MC4R agonists recruiting beta-arrestin, primary screen, cell-based, luminescence, agonist arm of biased-ligand search; Melanocortin receptor 4 (Homo sapiens), P32245; U2OS MC4R beta-arrestin complementation; percent of melanotan II response, DMSO zero; activation, % at 8.9 µM; hit rate 0.98% among 360,000; AID 540308, 2011;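 active = activation above a per-plate cutoff, the mean activation of sample wells on that plate plus 3 SD, cut at about 8% in these data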
MC4R antagonist – MC4R antagonists of cAMP signaling, primary screen, cell-based, TR-FRET, antagonist arm of biased-ligand search. Melanocortin receptor 4 (Homo sapiens), P32245. MC4R-expressing cells, MTII-stimulated cAMP, LANCE TR-FRET. hit rate 0.48% among 360,000. AID 540295, 2011. inhibition, % at 6.5 µM;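 active = inhibition above its plate's cutoff, the mean of tested wells on that plate plus 3 SD, cut at about 29% in these data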;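 also: 0% = Melanotan II alone and 100% = Melanotan II plus saturating MCL0020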
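material = U2OS cells stably expressing human melanocortin 4 receptor (MC4R) | also added = Melanotan II challenge | dosing = single nominal compound dose of 6.5 µM | detection = TR-FRET with Eu-cAMP and labeled anti-cAMP, 671 nm | replication = singlicate | timing = compound 30 min, challenge 1 h, detection 1 h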
Myeloid diff – inducers of myeloid progenitor differentiation, confirmation, cell-based, GFP/Mac1 flow cytometry, cherry pick 01 | shares compounds with Myeloid diff MLP | ER-HoxA9 myeloid progenitors, GFP/Mac1 double-positive flow | calls only | hit rate 2% among 2,300;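 active = share of green or green-and-red cells above 9 and 9% in run 1 or 4 and 3% in run 2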
GFP autofluor – flagged as fluorescent in myeloid differentiation counter-screen; shares compounds with Myeloid diff MLP; hit rate 7.4% among 2,300; ER-HoxA9 myeloid progenitors, no estrogen, GFP autofluorescence flow cytometry; vehicle wells 0%, positive control 100%; fluorescence response, % (no concentration beside the values);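 active = over 5% cells positive for green fluorescent reporter, or over 2% positive for both it and APC stain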;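 also: range taken on the double positive population between DMSO and positive control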
Numbers without * were called inactive; i = inactive; / = no result given; + = active, no number. Only some compounds are listed: those with a hit (about 3.7% of all), similar ones and a draw of the others.

SMILES	EBI2 antag	Granule exo inh	Myeloid diff MLP	MC4R ag barr	MC4R antagonist	Myeloid diff	GFP autofluor
O=C(Cc1cccc(NC(=O)C2CCCN(C(=O)C3CCC3)C2)c1)Nc1cccc(C(=O)N2CCOCC2)c1 (stereo not given)	-3.6	0.1	i	-1.5	8.2	/	/
O=C(Nc1sccc1C(=O)NCc1ccco1)c1cccnc1	-7.7	-0.7	i	0.4	5.2	i	0.0
C[C@H]1CN([C@@H](C)CO)C(=O)CCCn2nncc2CO[C@H]1CN(C)S(=O)(=O)c1cccc(F)c1	-5.9	-1.8	i	-0.9	10.0	i	0.0
CCCCc1cc(C(=O)Cc2ccccn2)c(O)cc1O	-1.3	-11.0	i	-1.1	5.5	/	/
CCCCCCC1CCC(C(=O)Nn2c(C)nc3ccccc3c2=O)CC1 (stereo not given)	1.1	29.9	i	-0.8	15.2	i	0.0
COc1ccc(-n2cc(C#N)c(=O)n(Cc3ccc(F)cc3)c2=O)cc1	-17.4	2.4	i	-1.4	0.2	/	/
CC(=O)c1cccc(NC(=O)C(C)OC(=O)/C=C/c2cccs2)c1 (stereo not given)	-0.7	-0.5	i	-1.6	1.1	/	/
CCC(=O)N1CCN(c2nnc(-c3ccccc3)c3ccccc23)CC1	0.7	-8.3	i	-2.8	5.8	/	/
COc1ccc(C2=Nn3c(nnc3-c3ccccc3Cl)SC2)cc1OCC1CC1	13.9	1.4	i	0.1	-45.4	/	/
CC1=C(C(=O)O)N2C(=O)C(NC(=O)c3nn(C)c(C)c3Cl)C2SC1 (stereo not given)	5.1	2.6	i	-0.5	26.0	i	0.0
Cc1ccccc1CC1(CO)CCCN(Cc2cn[nH]c2-c2ccccc2)C1 (stereo not given)	-13.7	-1.0	i	3.4	2.7	/	/
Nc1nc(-c2ccc(F)cc2)cc(C(F)(F)F)n1	-3.9	3.8	i	2.7	-2.1	i	0.6
CCOC(=O)NNC(=O)C1CCC(C)CC1 (stereo not given)	-1.6	-0.8	i	-3.0	1.3	/	/
CC(C)[C@@H](C(=O)N[C@@H](C(=O)O)c1ccccc1)N1C(=O)N2CCc3c([nH]c4ccccc34)[C@@]2(C)C1=O	-6.6	-3.3	i	-0.6	3.8	/	/
Cc1cccc(C)c1-n1nnnc1S(=O)(=O)Cc1ccccc1Cl	19.3	-0.8	i	2.5	-0.5	i	0.3
COC(=O)c1ccccc1NC(=O)Oc1ccc(F)cc1	-6.5	-2.9	i	0.0	-3.6	i	0.0
CCC(C)(C)NC(=O)C(c1ccc(C)o1)N(C(=O)c1csnn1)c1cccc(F)c1 (stereo not given)	-8.0	-1.1	i	0.9	17.2	i	0.0
NC(=S)Nc1cccc2cc3ccccc3cc12	-9.9	2.5	+	-0.3	-5.8	i	13.6*
COc1ccc(-n2c(N)c(C(=O)NCc3ccco3)c3nc4ccccc4nc32)c(OC)c1	-7.8	4.7	+	-0.1	-4.5	i	3.7
COc1ccc(Cc2c(-c3cccc(Cl)c3)nc3ccc(Cl)cn23)c(C)c1	-6.1	1.8	i	/	/	/	/
O=C1OC=NC1=Cc1ccccc1	-1.0	-3.6	i	-0.8	6.6	/	/
CN(Cc1ccccc1)C(=O)Cn1nnc(-c2ccccc2)c1COc1ccc2ccccc2c1	22.1	7.2	i	0.7	8.1	/	/
Cc1ccccc1N1C(=O)C(Cc2ccc(F)cc2)S/C1=C(\C#N)C(N)=O (stereo not given)	-11.0	-3.4	i	-1.1	13.8	i	4.9
CNC(=O)CSc1nc2cc(S(=O)(=O)Nc3ccccc3OC)ccc2o1	2.7	5.5	i	0.6	5.8	/	/
O=[N+]([O-])c1ccc(/C=N/Nc2ccc3ccccc3c2)o1	2.2	-3.7	+	3.4	7.4	i	8.1*
